Measurements taken from ChEMBL document CHEMBL1158040, “Biological activities and 3D QSAR studies of a series of Delisea pulchra (cf. fimbriata) derived natural products” (J Nat Prod, 2006).
Values after ≈ are worked out from the molar mass of the structure shown. Active and inactive are the calls of the source. The calls are words filed in the database; no cut-off is given here.

test system: not listed separately; assay: Inhibition of PKC; settings: not given

| IC50 | Compound |
| --- | --- |
| ≥ 200 µM | CCCCCCCC/C=C(\Br)C(O)C(Br)Br (stereo not drawn) |

test system: Micrococcus luteus; assay: Antimicrobial activity against Micrococcus luteus at 10 ug; assay type: functional, organism-based; settings: not given
In short: (§1)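 Direct bioautography: each compound is spotted onto TLC plates and the solvent evaporated. The test organism is then grown directly on the plate. Growth inhibition is scored at the spot as active (+) or very active (++). Where a number is given, it is the radius in mm of the inhibition zone around the spot.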

| Compound | Activity |
| --- | --- |
| CCC[C@@H](OC(C)=O)C1=C(Br)/C(=C/I)OC1=O | Active |
| CCCCCCCC/C=C(\Br)C(O)C(Br)Br (stereo not drawn) | Active |

test system: not listed separately; assay: Selectivity index, ratio of IC50 for human KB cells to IC50 for Plasmodium falciparum D6; assay type: toxicity, cell-based; settings: KB cells versus Plasmodium falciparum D6, read-out: Ratio IC50
In short: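 Plasmodium falciparum clones were assayed in vitro: D6 (chloroquine-sensitive) and W2 (chloroquine-resistant). IC50 is in μg/mL. The selectivity index is the ratio of the antimalarial to the cytotoxic activity.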

| Compound | selectivity ratio |
| --- | --- |
| CCC[C@@H](OC(C)=O)C1=C(Br)/C(=C/I)OC1=O | < 1 |

test system: LNCaP; assay: Cytotoxicity against human LNCAP cells; assay type: functional; settings: read-out: ED50 (the source's name)

| Compound | EC50 |
| --- | --- |
| CCC[C@@H](OC(C)=O)C1=C(Br)/C(=C/I)OC1=O | 2 µg/mL (≈ 4.82 µM) |

test system: KB; assay: Cytotoxicity against human KB cells; assay type: functional; settings: read-out: ED50 (the source's name)

| Compound | EC50 |
| --- | --- |
| CCC[C@@H](OC(C)=O)C1=C(Br)/C(=C/I)OC1=O | 0.1 µg/mL (≈ 0.241 µM) |

test system: KB; assay: Cytotoxicity against vinblastine-resistant human KB cells; assay type: functional; settings: read-out: ED50 (the source's name)
In short: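 The vinblastine-resistant KB-V1 line was tested both with and without added vinblastine in the cultured tumour-cell cytotoxicity panel. Results are reported as ED50.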

| Compound | EC50 |
| --- | --- |
| CCC[C@@H](OC(C)=O)C1=C(Br)/C(=C/I)OC1=O | 0.2 µg/mL (≈ 0.482 µM) |

test system: Plasmodium falciparum; assay: Antimalarial activity against chloroquine-resistant Plasmodium falciparum W2; assay type: functional, organism-based; settings: not given
In short: (§2)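 In vitro growth inhibition of Plasmodium falciparum clones D6 (chloroquine-sensitive) and W2 (chloroquine-resistant); IC50 reported in μg/mL.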

| Compound | IC50 |
| --- | --- |
| CCC[C@@H](OC(C)=O)C1=C(Br)/C(=C/I)OC1=O | > 10 µg/mL |

test system: Micrococcus luteus; assay: Antimicrobial activity against Micrococcus luteus at 1 ug; assay type: functional, organism-based; settings: not given; in short: as §1

| Compound | Activity |
| --- | --- |
| CCC[C@@H](OC(C)=O)C1=C(Br)/C(=C/I)OC1=O | Active |
| CCCCCCCC/C=C(\Br)C(O)C(Br)Br (stereo not drawn) | inactive |

test system: Escherichia coli; assay: Antimicrobial activity against Escherichia coli at 5 ug; assay type: functional, organism-based; settings: not given; in short: as §1

| Compound | Activity |
| --- | --- |
| CCC[C@@H](OC(C)=O)C1=C(Br)/C(=C/I)OC1=O | Active |
| CCCCCCCC/C=C(\Br)C(O)C(Br)Br (stereo not drawn) | inactive |

test system: Lu1; assay: Cytotoxicity against human Lu1 cells; assay type: functional; settings: read-out: ED50 (the source's name)

| Compound | EC50 |
| --- | --- |
| CCC[C@@H](OC(C)=O)C1=C(Br)/C(=C/I)OC1=O | 1.5 µg/mL (≈ 3.61 µM) |

test system: Plasmodium falciparum; assay: Antimalarial activity against chloroquine-sensitive Plasmodium falciparum D6; assay type: functional, organism-based; settings: not given; in short: as §2

| Compound | IC50 |
| --- | --- |
| CCC[C@@H](OC(C)=O)C1=C(Br)/C(=C/I)OC1=O | 4.6 µg/mL (≈ 11.1 µM) |

test system: Penicillium oxalicum; assay: Antimicrobial activity against Penicillium oxalicum at 5 ug; assay type: functional; settings: read-out: IZ; in short: as §1

| Compound | zone of inhibition at 5 µg/disc |
| --- | --- |
| CCC[C@@H](OC(C)=O)C1=C(Br)/C(=C/I)OC1=O | 21 mm |
| CCCCCCCC/C=C(\Br)C(O)C(Br)Br (stereo not drawn) | 8 mm |

test system: ZR-75-1; assay: Cytotoxicity against human ZR-75-1 cells; assay type: functional; settings: read-out: ED50 (the source's name)

| Compound | EC50 |
| --- | --- |
| CCC[C@@H](OC(C)=O)C1=C(Br)/C(=C/I)OC1=O | < 0.1 µg/mL |

test system: Bacillus subtilis; assay: Antimicrobial activity against Bacillus subtilis at 10 ug; assay type: functional, organism-based; settings: not given; in short: as §1

| Compound | Activity |
| --- | --- |
| CCC[C@@H](OC(C)=O)C1=C(Br)/C(=C/I)OC1=O | Active |
| CCCCCCCC/C=C(\Br)C(O)C(Br)Br (stereo not drawn) | Active |

test system: Bacillus subtilis; assay: Antimicrobial activity against Bacillus subtilis at 0.1 ug; assay type: functional, organism-based; settings: not given; in short: as §1

| Compound | Activity |
| --- | --- |
| CCC[C@@H](OC(C)=O)C1=C(Br)/C(=C/I)OC1=O | inactive |

test system: Micrococcus luteus; assay: Antimicrobial activity against Micrococcus luteus at 0.1 ug; assay type: functional, organism-based; settings: not given; in short: as §1

| Compound | Activity |
| --- | --- |
| CCC[C@@H](OC(C)=O)C1=C(Br)/C(=C/I)OC1=O | Active |

test system: Bacillus subtilis; assay: Antimicrobial activity against Bacillus subtilis at 1 ug; assay type: functional, organism-based; settings: not given; in short: as §1

| Compound | Activity |
| --- | --- |
| CCC[C@@H](OC(C)=O)C1=C(Br)/C(=C/I)OC1=O | Active |
| CCCCCCCC/C=C(\Br)C(O)C(Br)Br (stereo not drawn) | inactive |

test system: Penicillium oxalicum; assay: Antimicrobial activity against Penicillium oxalicum at 0.01 ug; assay type: functional; settings: not given; in short: as §1

| Compound | Activity |
| --- | --- |
| CCC[C@@H](OC(C)=O)C1=C(Br)/C(=C/I)OC1=O | inactive |
| CCCCCCCC/C=C(\Br)C(O)C(Br)Br (stereo not drawn) | inactive |

test system: Bacillus subtilis; assay: Antimicrobial activity against Bacillus subtilis at 5 ug; assay type: functional, organism-based; settings: not given; in short: as §1

| Compound | Activity |
| --- | --- |
| CCC[C@@H](OC(C)=O)C1=C(Br)/C(=C/I)OC1=O | Active |
| CCCCCCCC/C=C(\Br)C(O)C(Br)Br (stereo not drawn) | Active |

test system: Penicillium oxalicum; assay: Antimicrobial activity against Penicillium oxalicum at 1 ug; assay type: functional; settings: read-out: IZ; in short: as §1

| Compound | zone of inhibition at 1 µg/disc |
| --- | --- |
| CCC[C@@H](OC(C)=O)C1=C(Br)/C(=C/I)OC1=O | 9 mm |
| CCCCCCCC/C=C(\Br)C(O)C(Br)Br (stereo not drawn) | 5 mm |

test system: Micrococcus luteus; assay: Antimicrobial activity against Micrococcus luteus at 5 ug; assay type: functional, organism-based; settings: not given; in short: as §1

| Compound | Activity |
| --- | --- |
| CCC[C@@H](OC(C)=O)C1=C(Br)/C(=C/I)OC1=O | Active |
| CCCCCCCC/C=C(\Br)C(O)C(Br)Br (stereo not drawn) | Active |

test system: Penicillium oxalicum; assay: Antimicrobial activity against Penicillium oxalicum at 0.1 ug; assay type: functional; settings: not given; in short: as §1

| Compound | Activity |
| --- | --- |
| CCCCCCCC/C=C(\Br)C(O)C(Br)Br (stereo not drawn) | inactive |

same assay, conditions: read-out: IZ

| Compound | zone of inhibition at 0.1 µg/disc |
| --- | --- |
| CCC[C@@H](OC(C)=O)C1=C(Br)/C(=C/I)OC1=O | 6 mm |

test system: Escherichia coli; assay: Antimicrobial activity against Escherichia coli at 0.1 ug; assay type: functional, organism-based; settings: not given; in short: as §1

| Compound | Activity |
| --- | --- |
| CCC[C@@H](OC(C)=O)C1=C(Br)/C(=C/I)OC1=O | inactive |
| CCCCCCCC/C=C(\Br)C(O)C(Br)Br (stereo not drawn) | inactive |

test system: KB; assay: Cytotoxicity against vinblastine-sensitive human KB cells; assay type: functional; settings: read-out: ED50 (the source's name)

| Compound | EC50 |
| --- | --- |
| CCC[C@@H](OC(C)=O)C1=C(Br)/C(=C/I)OC1=O | 3.6 µg/mL (≈ 8.67 µM) |

test system: Escherichia coli; assay: Antimicrobial activity against Escherichia coli at 10 ug; assay type: functional, organism-based; settings: not given; in short: as §1

| Compound | Activity |
| --- | --- |
| CCC[C@@H](OC(C)=O)C1=C(Br)/C(=C/I)OC1=O | Active |
| CCCCCCCC/C=C(\Br)C(O)C(Br)Br (stereo not drawn) | Active |

target: Human immunodeficiency virus type 1 reverse transcriptase (Human immunodeficiency virus 1, UniProt Q72547); assay: Inhibition of HIV1 RT at 200 uM; settings: not given
In short: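 HIV-1 reverse transcriptase inhibition was measured in an ELISA-based system.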

| Compound | IC50 |
| --- | --- |
| CCC[C@@H](OC(C)=O)C1=C(Br)/C(=C/I)OC1=O | 700 µM |

test system: Penicillium oxalicum; assay: Antimicrobial activity against Penicillium oxalicum at 10 ug; assay type: functional; settings: read-out: IZ; in short: as §1

| Compound | zone of inhibition at 10 µg/disc |
| --- | --- |
| CCC[C@@H](OC(C)=O)C1=C(Br)/C(=C/I)OC1=O | 17 mm |
| CCCCCCCC/C=C(\Br)C(O)C(Br)Br (stereo not drawn) | 8 mm |

test system: Escherichia coli; assay: Antimicrobial activity against Escherichia coli at 1 ug; assay type: functional, organism-based; settings: not given; in short: as §1

| Compound | Activity |
| --- | --- |
| CCC[C@@H](OC(C)=O)C1=C(Br)/C(=C/I)OC1=O | inactive |
| CCCCCCCC/C=C(\Br)C(O)C(Br)Br (stereo not drawn) | inactive |
